Converted amounts (≈) assume the structure as drawn. The source made the active and inactive calls. The rule behind the calls is not given here.
How the values were obtained:
Pasteurella multocida = experiment: Antimicrobial activity against Pasteurella multocida subsp. multocida ATCC 43137 after 24 hrs by serial dilution method; assay type: functional; conditions: for MIC: ATCC 43137, 24 h
Procedure, shortened: (§1)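 Serial broth dilution in 96-well microtiter plates. Compounds and controls are dissolved in DMSO as stock. Bacteria are grown overnight at 37 °C, then diluted to 10^6 cfu/mL. E. coli and S. aureus are grown in Luria–Bertani broth. P. multocida and E. rhusiopathiae are grown in trypticase soy broth with 10% calf serum. Plates are incubated at 37 °C for 24 h and read at 630 nm.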

Escherichia coli = experiment: Antimicrobial activity against Escherichia coli ATCC 25922 after 24 hrs by serial dilution method; assay type: functional; conditions: for MIC: ATCC 25922, 24 h; procedure, shortened: as §1
SGC-7901 = experiment: Cytotoxicity against human SGC7901 cells after 6 days by MTT assay; assay type: functional, cell-based; conditions: for IC50: SGC-7901, 144 h
Procedure, shortened: (§2)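 HepG-2 and SGC7901 cells; growth inhibition read by MTT method, with 5-fluorouracil as positive control.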

OS-RC-2 = experiment: Cytotoxicity against human OS-RC2 cells after 72 hrs by CCK8 assay; assay type: functional, cell-based; conditions: for IC50: OS-RC-2, 72 h
Procedure, shortened: (§3)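 Renal cancer lines ACHN, 786-O and OS-RC-2; cell viability read by CCK-8 assay, with sorafenib as positive control.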

Staphylococcus aureus = experiment: Antimicrobial activity against Staphylococcus aureus subsp. aureus Rosenbach ATCC 25923 after 24 hrs by serial dilution method; assay type: functional; conditions: for MIC: Rosenbach ATCC 25923, 24 h; procedure, shortened: as §1
HepG2 = experiment: Cytotoxicity against human HepG2 cells after 6 days by MTT assay; assay type: functional, cell-based; conditions: for IC50: HepG2, 144 h; procedure, shortened: as §2
ACHN = experiment: Cytotoxicity against human ACHN cells after 72 hrs by CCK8 assay; assay type: functional, cell-based; procedure, shortened: as §3
786-0 = experiment: Cytotoxicity against human 786-O cells after 72 hrs by CCK8 assay; assay type: functional, cell-based; conditions: for IC50: 786-0, 72 h; procedure, shortened: as §3
[1] = tested on: Erysipelothrix rhusiopathiae; experiment: Antimicrobial activity against Erysipelothrix rhusiopathiae ATCC 19414 after 24 hrs by serial dilution method; assay type: functional; conditions: for MIC: ATCC 19414, 24 h; procedure, shortened: as §1

Row | Structure (SMILES) | MIC (Pasteurella multocida) [µg/mL] | MIC (Escherichia coli) [µg/mL] | MIC (Staphylococcus aureus) [µg/mL] | MIC [1] [µg/mL] | Activity (Pasteurella multocida) | Activity (Escherichia coli) | Activity (SGC-7901) | Activity (OS-RC-2) | Activity (Staphylococcus aureus) | Activity (HepG2) | Activity (ACHN) | Activity (786-0) | Activity [1] | IC50 (SGC-7901) [µM] | IC50 (OS-RC-2) [µM] | IC50 (HepG2) [µM] | IC50 (ACHN) [µM] | IC50 (786-0) [µM]
1 | Cc1cc(=O)c2c(C)cc(O)cc2o1 | – | – | – | – | inactive | inactive | inactive | inactive | inactive | inactive | inactive | inactive | inactive | – | – | – | – | –
2 | CN[C@@H]1[C@H](O[C@H]2[C@H](O[C@H]3[C@H](O)[C@@H](O)[C@H](N=C(N)N)[C@@H](O)[C@@H]3N=C(N)N)O[C@@H](C)[C@]2(O)C=O)O[C@@H](CO)[C@H](O)[C@H]1O [STREPTOMYCIN] | – | 25 (≈ 43 µM) | – | – | – | – | – | – | – | – | – | – | – | – | – | – | – | –
3 | C=C(C=O)[C@]1(O)C[C@@]2(C)C(=CC1=O)C=C[C@H](OC(=O)/C=C/C(C)=C/[C@@H](C)CC)[C@@H]2C | 13 (≈ 31.5 µM) | > 100 | 1.5 (≈ 3.64 µM) | 13 (≈ 31.5 µM) | – | – | – | – | – | – | – | – | – | 1.4 | 3.7 | 1.4 | 4.3 | 2.5
4 | Cc1cc(O)c2c(c1)C(=O)c1cc(O)cc(O)c1C2=O [EMODIN] | > 100 | > 100 | 100 (≈ 370 µM) | > 100 | – | – | – | – | – | – | – | – | – | 5.6 | – | 1.7 | – | –

Continued, in another order:

Row | MIC (Pasteurella multocida) [µg/mL] | MIC (Escherichia coli) [µg/mL] | MIC (Staphylococcus aureus) [µg/mL] | MIC [1] [µg/mL] | Structure (SMILES) | Activity (Pasteurella multocida) | Activity (Escherichia coli) | Activity (SGC-7901) | Activity (OS-RC-2) | Activity (Staphylococcus aureus) | Activity (HepG2) | Activity (ACHN) | Activity (786-0) | Activity [1] | IC50 (SGC-7901) [µM] | IC50 (OS-RC-2) [µM] | IC50 (HepG2) [µM] | IC50 (ACHN) [µM] | IC50 (786-0) [µM]
5 | > 100 | > 100 | > 100 | > 100 | CC[C@@H]1OC(=O)c2cc(O)c(O)cc21 | – | – | – | – | – | – | – | – | – | > 50 | > 50 | > 50 | 34 | 28
6 | > 100 | > 100 | > 100 | > 100 | C=C(CO)[C@]1(O)C[C@@]2(C)C(=CC1=O)C=CC[C@@H]2C | – | – | – | – | – | – | – | – | – | > 50 | > 50 | > 50 | > 50 | > 50
7 | > 100 | > 100 | > 100 | > 100 | CC[C@@H]1OC(=O)c2c1ccc(O)c2O | – | – | – | – | – | – | – | – | – | > 50 | > 50 | > 50 | > 50 | > 50

— ChEMBL document CHEMBL4145582, “Cytotoxic and Antibacterial Eremophilane Sesquiterpenes from the Marine-Derived Fungus Cochliobolus lunatus SCSIO41401” (J Nat Prod, 2018)
